What was measured:
[1] = Antitumor activity against Brown Norwegian rat bearing BN472 tumor assessed as reduction of tumor weight at 1 mg/kg, ip administered once daily after 4 days of tumor transplantation for 17 to 18 days relative to control; assay type: functional; parameters: scale not given: the % may be the effect or the level left; settings: route intraperitoneal
How it was run: (§1)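 Rats bearing orthotopic BN472 breast tumours (grown three days) were dosed i.p. daily from day 4 for 17–18 days at 0.1 or 1 mg/kg. Vehicle-only i.p. controls were included. Tumour size and tumour weight were measured at the end of the treatment period and compared with controls.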

Prothrombin [2] = target: Prothrombin (Mus musculus, UniProt P19221); test: Inhibition of mouse thrombin
[3] = Chemical stability assessed as half life of hydrolysis at pH 7.4; assay type: physicochemical; settings: buffer
Rattus norvegicus [4] = test: Toxicity in Brown Norwegian rat bearing BN472 tumor assessed as decrease in liver weight at 0.1 mg/kg, ip administered once daily after 4 days of tumor transplantation for 17 to 18 days relative to control; assay type: organism-based; parameters: dose 0.1 mg/kg, route intraperitoneal; scale not given: the % may be the effect or the level left; settings: in vivo
How it was run: (§2)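 Orthotopic BN472 breast tumour model in rats. Daily i.p. dosing at 0.1 or 1 mg/kg started on day 4 and ran 17–18 days, with vehicle-only i.p. controls. Side effects were assessed from body weight and the weights of several organs, compared with controls.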

[5] = Chemical stability assessed as half life of hydrolysis at pH 4; assay type: physicochemical; settings: buffer
Rattus norvegicus [6] = test: Toxicity in Brown Norwegian rat bearing BN472 tumor assessed as increase in lung weight at 1 mg/kg, ip administered once daily after 4 days of tumor transplantation for 17 to 18 days relative to control; assay type: organism-based; parameters: dose 1 mg/kg, route intraperitoneal; settings: in vivo; how it was run: as §2
[7] = Distribution coefficient, log D in octanol and phosphate buffer saline at pH 7.4; assay type: physicochemical; settings: octanol/phosphate buffered saline
How it was run: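 A 10 mM DMSO stock was added to a 1:1 octanol/PBS pH 7.4 mixture. Measured in duplicate.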

[8] = Antimetastatic activity against Brown Norwegian rat bearing BN472 tumor assessed as reduction of axillary lymph node weight at 1 mg/kg, ip administered once daily after 4 days of tumor transplantation for 17 to 18 days relative to control; assay type: functional; parameters: scale not given: the % may be the effect or the level left; settings: route intraperitoneal
How it was run: (§3)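 BN472 breast tumours implanted orthotopically in rats and left to grow three days. From day 4, compounds were given i.p. daily for 17–18 days at 0.1 or 1 mg/kg. Controls received vehicle i.p. only. Lung foci were counted and axillary lymph nodes weighed at the end of treatment. Groups were compared with control at an unadjusted significance level of P 0.05.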

Plasminogen [9] = target: Plasminogen (Mus musculus, UniProt P20918); test: Inhibition of mouse plasmin
Rattus norvegicus [10] = test: Toxicity in Brown Norwegian rat bearing BN472 tumor assessed as increase in kidney weight at 0.1 mg/kg, ip administered once daily after 4 days of tumor transplantation for 17 to 18 days relative to control; assay type: organism-based; parameters: dose 0.1 mg/kg, route intraperitoneal; settings: in vivo; how it was run: as §2
[11] = Antitumor activity aganist Brown Norwegian rat bearing BN472 tumor assessed as reduction of tumor weight at 0.1 mg/kg, ip administered once daily after 4 days of tumor transplantation for 17 to 18 days relative to control; assay type: functional; parameters: scale not given: the % may be the effect or the level left; settings: route intraperitoneal; how it was run: as §1
Rattus norvegicus [12] = test: Toxicity in Brown Norwegian rat bearing BN472 tumor assessed as increase in kidney weight at 1 mg/kg, ip administered once daily after 4 days of tumor transplantation for 17 to 18 days relative to control; assay type: organism-based; parameters: dose 1 mg/kg, route intraperitoneal; settings: in vivo; how it was run: as §2
[13] = Stability in human plasma after 3 hrs; assay type: ADME, cell-free; settings: read-out: Stability
How it was run: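 Compound was added from 10 mM DMSO stock to human plasma at 200 µM final and shaken at 37 °C for up to 24 h. Aliquots were quenched in methanol and centrifuged. The supernatant was diluted with internal standard and analysed by LC/MS/MS in triplicate. Result is given as % parent compound remaining.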

[14] = Antimetastatic activity against Brown Norwegian rat bearing BN472 tumor assessed as decrease in number of lung foci at 1 mg/kg, ip administered once daily after 4 days of tumor transplantation for 17 to 18 days relative to control; assay type: functional; parameters: scale not given: the % may be the effect or the level left; settings: route intraperitoneal; how it was run: as §3
Rattus norvegicus [15] = test: Toxicity in Brown Norwegian rat bearing BN472 tumor assessed as increase in uterus weight at 0.1 mg/kg, ip administered once daily after 4 days of tumor transplantation for 17 to 18 days relative to control; assay type: organism-based; parameters: dose 0.1 mg/kg, route intraperitoneal; settings: in vivo; how it was run: as §2
[16] = Antimetastatic activity against Brown Norwegian rat bearing BN472 tumor assessed as reduction of axillary lymph node weight at 0.1 mg/kg, ip administered once daily after 4 days of tumor transplantation for 17 to 18 days relative to control; assay type: functional; parameters: scale not given: the % may be the effect or the level left; settings: route intraperitoneal; how it was run: as §3
Prothrombin [17] = target: Prothrombin (Rattus norvegicus, UniProt P18292); test: Inhibition of rat thrombin
Rattus norvegicus [18] = test: Toxicity in Brown Norwegian rat bearing BN472 tumor assessed as increase in lung weight at 0.1 mg/kg, ip administered once daily after 4 days of tumor transplantation for 17 to 18 days relative to control; assay type: organism-based; parameters: dose 0.1 mg/kg, route intraperitoneal; settings: in vivo; how it was run: as §2
Plasminogen [19] = target: Plasminogen (Rattus norvegicus, UniProt Q01177); test: Inhibition of rat plasmin
Rattus norvegicus [20] = test: (§4) Toxicity in Brown Norwegian rat bearing BN472 tumor assessed as decrease in adrenal weight at 0.1 mg/kg, ip administered once daily after 4 days of tumor transplantation for 17 to 18 days relative to control; assay type: organism-based; parameters: dose 0.1 mg/kg, route intraperitoneal; scale not given: the % may be the effect or the level left; settings: in vivo; how it was run: as §2
Rattus norvegicus [21] = test: Toxicity in Brown Norwegian rat bearing BN472 tumor assessed as increase in uterus weight at 1 mg/kg, ip administered once daily after 4 days of tumor transplantation for 17 to 18 days relative to control; assay type: organism-based; parameters: dose 1 mg/kg, route intraperitoneal; settings: in vivo; how it was run: as §2
Rattus norvegicus [22] = test: Toxicity in Brown Norwegian rat bearing BN472 tumor assessed as decrease in spleen weight at 1 mg/kg, ip administered once daily after 4 days of tumor transplantation for 17 to 18 days relative to control; assay type: organism-based; parameters: dose 1 mg/kg, route intraperitoneal; scale not given: the % may be the effect or the level left; settings: in vivo; how it was run: as §2
[23] = target: Tissue-type plasminogen activator (Homo sapiens, UniProt P00750); test: Inhibition of human recombinant tPA
[24] = target: Urokinase-type plasminogen activator (Homo sapiens, UniProt P00749)
Rattus norvegicus [25] = test: as §4; assay type: organism-based; parameters: dose 0.1 mg/kg, route intraperitoneal; scale not given: the % may be the effect or the level left; settings: in vivo; how it was run: as §2; remark: listed apart in the source
Rattus norvegicus [26] = test: Toxicity in Brown Norwegian rat bearing BN472 tumor assessed as increase in spleen weight at 0.1 mg/kg, ip administered once daily after 4 days of tumor transplantation for 17 to 18 days relative to control; assay type: organism-based; parameters: dose 0.1 mg/kg, route intraperitoneal; settings: in vivo; how it was run: as §2
[27] = Antimetastatic activity against Brown Norwegian rat bearing BN472 tumor assessed as decrease in number of lung foci at 0.1 mg/kg, ip administered once daily after 4 days of tumor transplantation for 17 to 18 days relative to control; assay type: functional; parameters: scale not given: the % may be the effect or the level left; settings: route intraperitoneal; how it was run: as §3
Rattus norvegicus [28] = test: Toxicity in Brown Norwegian rat bearing BN472 tumor assessed as effect on body weight at 0.1 mg/kg, ip administered once daily after 4 days of tumor transplantation for 17 to 18 days relative to control; assay type: organism-based; parameters: dose 0.1 mg/kg, route intraperitoneal; settings: in vivo; how it was run: as §2
[29] = target: Urokinase-type plasminogen activator (Mus musculus, UniProt P06869); test: Inhibition of mouse uPA
[30] = Antitumor activity aganist Brown Norwegian rat bearing BN472 tumor assessed as reduction of tumor size at 0.1 mg/kg, ip administered once daily after 4 days of tumor transplantation for 17 to 18 days relative to control; assay type: functional; parameters: scale not given: the % may be the effect or the level left; settings: route intraperitoneal; how it was run: as §1
[31] = Antimetastatic activity against Brown Norwegian rat bearing BN472 tumor assessed as reduction of interpectoral lymph node weight at 0.1 mg/kg, ip administered once daily after 4 days of tumor transplantation for 17 to 18 days relative to control; assay type: functional; parameters: scale not given: the % may be the effect or the level left; settings: route intraperitoneal
Rattus norvegicus [32] = test: Toxicity in Brown Norwegian rat bearing BN472 tumor assessed as decrease in liver weight at 1 mg/kg, ip administered once daily after 4 days of tumor transplantation for 17 to 18 days relative to control; assay type: organism-based; parameters: dose 1 mg/kg, route intraperitoneal; scale not given: the % may be the effect or the level left; settings: in vivo; how it was run: as §2

Tissue-type plasminogen activator, sequence (P00750 whole entry): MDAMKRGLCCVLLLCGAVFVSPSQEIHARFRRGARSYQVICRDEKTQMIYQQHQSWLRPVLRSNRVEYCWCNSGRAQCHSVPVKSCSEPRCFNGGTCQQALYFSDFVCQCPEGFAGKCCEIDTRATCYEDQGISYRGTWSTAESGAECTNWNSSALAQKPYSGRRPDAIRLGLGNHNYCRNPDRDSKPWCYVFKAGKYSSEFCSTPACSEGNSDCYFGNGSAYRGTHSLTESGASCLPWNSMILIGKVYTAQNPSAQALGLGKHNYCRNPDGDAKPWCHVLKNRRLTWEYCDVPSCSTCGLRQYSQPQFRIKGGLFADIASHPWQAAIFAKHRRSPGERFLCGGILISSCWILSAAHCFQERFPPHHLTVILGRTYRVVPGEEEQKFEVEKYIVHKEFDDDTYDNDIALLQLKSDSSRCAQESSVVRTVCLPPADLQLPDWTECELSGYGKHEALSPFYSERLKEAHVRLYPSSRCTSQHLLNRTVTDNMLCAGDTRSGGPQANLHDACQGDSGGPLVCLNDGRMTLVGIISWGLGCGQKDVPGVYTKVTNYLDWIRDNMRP
Plasminogen (Rattus norvegicus, UniProt Q01177), sequence (Q01177 97-581 limits assumed): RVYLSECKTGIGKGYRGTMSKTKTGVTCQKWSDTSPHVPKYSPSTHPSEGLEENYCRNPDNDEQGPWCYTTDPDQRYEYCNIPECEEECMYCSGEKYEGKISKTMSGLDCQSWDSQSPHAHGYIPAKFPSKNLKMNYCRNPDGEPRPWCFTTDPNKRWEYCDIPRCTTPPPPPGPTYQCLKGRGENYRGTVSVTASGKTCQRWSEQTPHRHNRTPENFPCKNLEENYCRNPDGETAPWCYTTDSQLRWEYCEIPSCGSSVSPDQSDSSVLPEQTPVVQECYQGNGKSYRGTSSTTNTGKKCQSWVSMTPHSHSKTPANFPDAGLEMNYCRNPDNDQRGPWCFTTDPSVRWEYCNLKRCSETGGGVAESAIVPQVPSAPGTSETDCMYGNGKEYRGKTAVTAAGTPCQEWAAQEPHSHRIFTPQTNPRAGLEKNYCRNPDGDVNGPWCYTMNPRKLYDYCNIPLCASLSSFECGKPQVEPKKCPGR
Plasminogen (Rattus norvegicus, UniProt Q01177), sequence (Q01177 582-812 limits assumed): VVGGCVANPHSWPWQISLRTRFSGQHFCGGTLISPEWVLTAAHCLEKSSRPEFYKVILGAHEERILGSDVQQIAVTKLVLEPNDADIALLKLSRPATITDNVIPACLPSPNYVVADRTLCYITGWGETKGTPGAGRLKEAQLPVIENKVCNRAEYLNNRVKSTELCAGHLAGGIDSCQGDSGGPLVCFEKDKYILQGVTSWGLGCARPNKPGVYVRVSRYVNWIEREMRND
Plasminogen (Mus musculus, UniProt P20918), sequence (P20918 98-581 limits assumed): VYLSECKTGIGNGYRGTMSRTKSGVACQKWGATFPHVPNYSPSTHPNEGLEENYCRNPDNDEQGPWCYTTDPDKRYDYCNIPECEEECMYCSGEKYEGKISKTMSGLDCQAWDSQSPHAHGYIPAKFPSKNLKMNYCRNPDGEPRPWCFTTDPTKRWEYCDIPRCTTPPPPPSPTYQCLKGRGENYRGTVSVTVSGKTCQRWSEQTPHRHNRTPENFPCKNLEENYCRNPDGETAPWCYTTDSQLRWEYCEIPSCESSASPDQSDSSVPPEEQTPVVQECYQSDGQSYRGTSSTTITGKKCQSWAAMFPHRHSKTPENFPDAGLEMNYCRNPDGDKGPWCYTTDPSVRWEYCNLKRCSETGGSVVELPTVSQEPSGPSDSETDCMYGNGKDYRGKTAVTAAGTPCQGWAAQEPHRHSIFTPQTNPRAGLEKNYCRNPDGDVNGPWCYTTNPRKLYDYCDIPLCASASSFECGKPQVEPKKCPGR
Plasminogen (Mus musculus, UniProt P20918), sequence (P20918 582-812 limits assumed): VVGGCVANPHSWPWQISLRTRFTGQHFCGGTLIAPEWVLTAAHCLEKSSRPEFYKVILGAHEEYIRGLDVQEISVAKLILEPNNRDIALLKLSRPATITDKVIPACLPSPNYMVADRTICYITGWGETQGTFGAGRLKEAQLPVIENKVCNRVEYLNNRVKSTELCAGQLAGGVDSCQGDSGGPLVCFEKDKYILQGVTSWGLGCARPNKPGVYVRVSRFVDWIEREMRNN
Urokinase-type plasminogen activator (Mus musculus, UniProt P06869), sequence (P06869 21-178 limits assumed): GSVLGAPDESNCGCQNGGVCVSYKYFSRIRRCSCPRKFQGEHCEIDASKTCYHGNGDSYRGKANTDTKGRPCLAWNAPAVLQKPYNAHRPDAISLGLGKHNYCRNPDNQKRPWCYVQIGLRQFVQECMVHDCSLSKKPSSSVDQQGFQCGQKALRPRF
Urokinase-type plasminogen activator (Mus musculus, UniProt P06869), sequence (P06869 180-433 limits assumed): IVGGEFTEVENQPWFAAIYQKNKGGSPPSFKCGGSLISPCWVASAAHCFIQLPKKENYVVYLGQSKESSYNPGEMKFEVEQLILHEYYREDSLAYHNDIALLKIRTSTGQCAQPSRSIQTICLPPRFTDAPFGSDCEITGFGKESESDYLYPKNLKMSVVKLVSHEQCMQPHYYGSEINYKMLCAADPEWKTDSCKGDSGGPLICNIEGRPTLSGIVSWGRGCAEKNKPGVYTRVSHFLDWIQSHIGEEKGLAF

COC(=O)NC(Cc1ccc(NC(=N)N)cc1)P(=O)(Oc1ccc(NC(C)=O)cc1)Oc1ccc(NC(C)=O)cc1 (configuration not stated)
Activity [1]: 17%
IC50 (Prothrombin [2]): 4.5 µM
half-life [3]: 64 h
Activity (Rattus norvegicus [4]): 2%
half-life [5]: > 336 h
Activity (Rattus norvegicus [6]): 7%
logD [7]: -0.08
Activity [8]: 73%
IC50 (Plasminogen [9]): 4.8 µM
Activity (Rattus norvegicus [10]): 7%
Activity [11]: 15%
Activity (Rattus norvegicus [12]): 3%
remaining at 3 h [13]: 81%
Activity [14]: 70%
Activity (Rattus norvegicus [15]): 16%
Activity [16]: 49%
IC50 (Prothrombin [17]): 45 µM
Activity (Rattus norvegicus [18]): 18%
IC50 (Plasminogen [19]): 2.2 µM
Activity (Rattus norvegicus [20]): 2%
Activity (Rattus norvegicus [21]): 33%
Activity (Rattus norvegicus [22]): 10%
IC50 [23]: 6.1 µM
Kapp [24]: 1e+06 M⁻¹ s⁻¹
Activity (Rattus norvegicus [25]): 5%
Activity (Rattus norvegicus [26]): 3%
Activity [27]: 42%
Activity (Rattus norvegicus [28]): 163.5 g
IC50 [29]: 0.008 µM
Activity [30]: 10%
Activity [31]: 3%
Activity (Rattus norvegicus [32]): 8%
